Statin myotox sup – suppressors of statin myotoxicity in C2C12 myotubes, primary screen, cell-based, single point, plate reader; rescue of ATP level, % at 7.49 µM; C2C12 myotubes + simvastatin, ATP luminescence, 48 h; scaled: DMSO 0, geranylgeraniol control 100; 330,000 tested, 0.78% active; AID 602340, 2012;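 active means mean ATP rescue above about 67%, or every replicate alone reaching that limit, limit read from the data, passing the limit was not always enough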;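 further: myotubes were challenged with 10 µM simvastatin during compound exposure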
ARFGAP1 inhibitor – inhibitors of rat ARFGAP1 GAP activity, primary screen, biochemical, fluorescence polarization, GDP tracer; ADP-ribosylation factor GTPase-activating protein 1 (Rattus norvegicus), Q62848; Arfgap1-stimulated ARF1 GTP hydrolysis, GDP FP detection; inhibition, % at 16.5 µM; 360,000 tested, 0.26% active; AID 651572, 2012;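 active means inhibition above a per-plate limit, mean inhibition of low control wells plus 3 SD, cut at about 25% in these data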;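 further: 0% = DMSO wells with enzyme and 100% = wells lacking Arfgap1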
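Assay system: Rat Arfgap1 GAP domain (His6, aa 1-136), purified enzyme | Buffer or medium: HEPES 25 mM pH 7.5, NaCl 150 mM, MgCl2, DTT | Schedule: GTP hydrolysis reaction 2 h at 25 °C | Signal: FP of antibody-bound GDP Alexa 633 tracer, ex 620/em 688 nm | Measure: Percent inhibition of Arfgap1-stimulated GTP hydrolysis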
SUMO Mot1 rescue – yeast Mot1-301 growth rescue at high temperature, primary screen, SUMOylation pathway inhibitor project, S. cerevisiae, ATP luminescence, 38.5C | 320,000 tested, 1% active | growth rescue, % at 18.8 µM | S. cerevisiae Mot1-301 growth rescue; percent above DMSO median, 100 means doubled | AID 2716, 2010;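 active means every valid replicate shows activation above 250% relative to neutral control wells; inactive means the rest, any valid replicate at or below 250%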;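 further: OY570 slx delta 5 strain wells were the positive control but not used for scaling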
ASAP1 GAP inh – inhibitors of human ASAP1 ArfGAP activity, primary screen, biochemical, fluorescence polarization; ASAP1-stimulated ARF1 GTP hydrolysis, GDP FP detection; inhibition, % at 16.5 µM; 360,000 tested, 0.19% active; AID 624377, 2012; in the data active means inhibition above about 25%;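 further: 0% = vehicle with enzyme and substrate and 100% = no enzyme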
A3G deaminase – APOBEC3G DNA deaminase inhibitors, primary screen, biochemical, fluorescence, single-stranded DNA substrate, uHTS. DNA dC->dU-editing enzyme APOBEC-3G (Homo sapiens), Q9HC16. recombinant A3G, ssDNA deamination FAM/TAMRA fluorescence. inhibition, % at 20 µM. 330,000 tested, 0.28% active;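 active means inhibition of at least 40% at 20 µM, with no more than 30% in the related APOBEC3A deaminase screen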;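 further: plate controls were DMSO wells with A3G for no effect and wells lacking A3G enzyme for full effect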
A3A deaminase – APOBEC3A ssDNA deaminase inhibitors, primary screen, selectivity assay for APOBEC3G inhibitor project, biochemical, FAM/TAMRA oligo cleavage fluorescence; 330,000 tested, 0.41% active; recombinant A3A, FAM/TAMRA ssDNA deamination fluorescence; inhibition, % at 20 µM;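 active means at least 40% inhibition at 20 µM here, with at most 30% in a related deaminase screen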;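 further: plate controls were A3A with DMSO for no effect and wells lacking A3A enzyme for full effect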
Target sequence (P31941 whole entry, looked up): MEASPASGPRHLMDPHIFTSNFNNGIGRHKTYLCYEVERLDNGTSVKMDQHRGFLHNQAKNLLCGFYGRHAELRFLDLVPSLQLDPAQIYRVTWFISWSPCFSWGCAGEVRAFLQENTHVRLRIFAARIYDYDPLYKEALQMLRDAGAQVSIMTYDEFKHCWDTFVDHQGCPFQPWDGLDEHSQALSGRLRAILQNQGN
ARFGAP1 inh conf – ARFGAP1 inhibitor hit confirmation, biochemical, fluorescence polarization, triplicate; 890 tested, 30% active; shares compounds with ARFGAP1 inhibitor; ARFGAP1-stimulated ARF1 GTP hydrolysis, GDP tracer FP; AID 651608, 2012; inhibition, % at 16.5 µM;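 active means average inhibition over triplicates above the hit cutoff set in the earlier primary screen, cut at about 25% in these data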;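 further: 0% = Arfgap1 plus ARF1-GTP with DMSO and 100% = wells lacking Arfgap1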
Target sequence (Q62848 whole entry, looked up): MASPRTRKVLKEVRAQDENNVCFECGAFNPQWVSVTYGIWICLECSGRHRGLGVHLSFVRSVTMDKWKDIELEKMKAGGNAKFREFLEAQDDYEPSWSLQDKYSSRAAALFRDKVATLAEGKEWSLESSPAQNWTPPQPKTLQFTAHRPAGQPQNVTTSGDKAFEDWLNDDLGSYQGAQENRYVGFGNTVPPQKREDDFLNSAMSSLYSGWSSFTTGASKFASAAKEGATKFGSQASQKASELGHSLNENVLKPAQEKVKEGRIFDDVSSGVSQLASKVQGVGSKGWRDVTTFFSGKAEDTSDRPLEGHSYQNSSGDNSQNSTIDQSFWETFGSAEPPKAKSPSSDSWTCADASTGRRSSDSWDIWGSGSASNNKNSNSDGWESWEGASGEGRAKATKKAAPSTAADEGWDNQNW
Starred values were filed as active, the others as inactive. An excerpt weighted towards active compounds, which were near 2.1% of everything screened.

`C=CCN=C1NC(c2ccccc2)C(C(=O)OC)=C(C)N1Cc1cccc(C(F)(F)F)c1` (centres undefined) gave ARFGAP1 inhibitor -10 and ASAP1 GAP inh -3.
O=C(Nc1c(C(=O)N2CCOCC2)cnn1-c1ccccc1)c1ccc([N+](=O)[O-])cc1 was read as Statin myotox sup 6, ARFGAP1 inhibitor 6, SUMO Mot1 rescue 3, ASAP1 GAP inh 3, A3G deaminase 3 and A3A deaminase 2.
Screening O=[N+]([O-])c1ccc(/C=N/Nc2nc(-c3ccccc3)c3cc(Br)ccc3n2)o1 returned ARFGAP1 inhibitor -2, SUMO Mot1 rescue -6, ASAP1 GAP inh -1, A3G deaminase -1 and A3A deaminase 4.
CN1c2ccsc2/C(=N/Nc2ccccc2)CS1(=O)=O was read as Statin myotox sup -16, ARFGAP1 inhibitor 29*, SUMO Mot1 rescue -9, ASAP1 GAP inh -2, A3G deaminase -7, A3A deaminase -3 and ARFGAP1 inh conf 1.
O=C(Nc1ccc2c(c1)OCO2)c1cc(C2CC2)on1 was read as Statin myotox sup 2, ARFGAP1 inhibitor -12, SUMO Mot1 rescue 19, ASAP1 GAP inh -5, A3G deaminase -2 and A3A deaminase 0.
For C[C@@H]1CN([C@@H](C)CO)C(=O)c2cc(C#CCN(C)C)cnc2O[C@H]1CN(C)C(=O)c1ccc(F)cc1 the results were Statin myotox sup -4.
For O=C(N/N=C/c1cc(Br)ccc1O)Nc1ccccc1 the results were ARFGAP1 inhibitor 25*, SUMO Mot1 rescue -17, ASAP1 GAP inh 5, A3G deaminase 0, A3A deaminase 1 and ARFGAP1 inh conf 14.
For COc1ccc(-n2c(SCCNCCO)nc3sc4c(c3c2=O)CCCC4)cc1 the results were Statin myotox sup 13, ARFGAP1 inhibitor 32*, SUMO Mot1 rescue -12, ASAP1 GAP inh 9, A3G deaminase -2, A3A deaminase 1 and ARFGAP1 inh conf 22.
O=C(NCc1ccccc1)[C@H]1[C@H](CO)[C@H]2Cn3c(cccc3=O)[C@@H]1N2C(=O)CC1CC1 was read as Statin myotox sup 0.
C[C@@H]1CN([C@@H](C)CO)C(=O)Cc2cc(N(C)C)ccc2O[C@H]1CN(C)S(=O)(=O)c1ccc(F)cc1 was read as Statin myotox sup 1.
`CCC(=O)N(C)C[C@@H]1Oc2cc(C#Cc3ccncc3)ccc2S(=O)(=O)N([C@@H](C)CO)C[C@H]1C` gave Statin myotox sup 11.
`NC1=NC(=O)/C(=C/c2cccc(-c3ccc(S(N)(=O)=O)cc3)c2)S1` gave Statin myotox sup -9, ARFGAP1 inhibitor 28*, SUMO Mot1 rescue 32, ASAP1 GAP inh -3, A3G deaminase -6, A3A deaminase 9 and ARFGAP1 inh conf 5.
Screening COc1ccc([N+](=O)[O-])cc1CN1CCN(c2ncc(Cc3ccccc3)cn2)CC1 returned ARFGAP1 inhibitor 26*, ASAP1 GAP inh -4 and ARFGAP1 inh conf -2.
Screening Cc1sc2ncnc(SCC(=O)Nc3cccc(S(N)(=O)=O)c3)c2c1C returned Statin myotox sup 9, ARFGAP1 inhibitor 27*, SUMO Mot1 rescue 10, ASAP1 GAP inh -1, A3G deaminase -5, A3A deaminase 1 and ARFGAP1 inh conf 2.
`CO[C@@H]1CN(C)C(=O)c2cc(NC(=O)Nc3ccc(C(F)(F)F)cc3)ccc2OC[C@@H](C)NC[C@@H]1C` gave Statin myotox sup -106.
CC(C)NC(=O)N(C)C[C@H]1Oc2ccc(NC(=O)Cc3cn(C)c4ccccc34)cc2C(=O)N([C@@H](C)CO)C[C@@H]1C was read as Statin myotox sup -13.
`O=C(C[C@@H]1C[C@H]2c3cc(NC(=O)NC4CCCC4)ccc3O[C@H]2[C@H](CO)O1)NCc1ccc(-c2ccccc2)cc1` gave Statin myotox sup -48.
Cc1ccc(N2C(=O)CC(Sc3nc(C)cc(C)n3)C2=O)cc1 (centres undefined) was read as Statin myotox sup -4, ARFGAP1 inhibitor 25*, SUMO Mot1 rescue 2, ASAP1 GAP inh -13, A3G deaminase -8, A3A deaminase -5 and ARFGAP1 inh conf 1.
Screening Cc1cccc(OCC(=O)OC2CCN(C)CC2)c1 returned Statin myotox sup 2, ARFGAP1 inhibitor 26*, SUMO Mot1 rescue 994, ASAP1 GAP inh -4, A3G deaminase -8, A3A deaminase -3 and ARFGAP1 inh conf 0.
C[C@@H]1CN([C@H](C)CO)C(=O)c2cc(NS(=O)(=O)c3ccc(Cl)cc3)ccc2O[C@H]1CN(C)C(=O)Nc1ccc2c(c1)OCO2 was read as Statin myotox sup 24.
CCOc1ccc(N2Nc3n[nH]c(N)c3N2)cc1 was read as Statin myotox sup 3, ARFGAP1 inhibitor -10, SUMO Mot1 rescue -37, ASAP1 GAP inh 13, A3G deaminase -2 and A3A deaminase -2.
`CNC(=O)c1c(NC(=O)c2ccc(S(=O)(=O)N3CCCC3)cc2)sc2c1CCN(C(C)C)C2` gave ARFGAP1 inhibitor -1, SUMO Mot1 rescue 14, ASAP1 GAP inh 2, A3G deaminase -8 and A3A deaminase -6.
O=C(N/N=C/c1ccccc1)c1[nH]ncc1Br was read as Statin myotox sup 0, ARFGAP1 inhibitor 28*, SUMO Mot1 rescue 243, ASAP1 GAP inh 4, A3G deaminase 0, A3A deaminase 2 and ARFGAP1 inh conf 3.
Screening O=C(/C=C/c1ccc2c(c1)OCO2)c1cccnc1 returned Statin myotox sup 4, ARFGAP1 inhibitor -4, SUMO Mot1 rescue 2, ASAP1 GAP inh 10, A3G deaminase -10 and A3A deaminase -4.
`CCOC(=O)c1ccc(Nc2cc(C)nc(-c3ccccc3)n2)cc1` gave Statin myotox sup -1, ARFGAP1 inhibitor 27*, SUMO Mot1 rescue 64, ASAP1 GAP inh 19, A3G deaminase -6, A3A deaminase -2 and ARFGAP1 inh conf 15.
For Cc1ccc(NC(=O)c2cc(S(=O)(=O)N3CCOCC3)ccc2F)c(C)c1 the results were ARFGAP1 inhibitor 2, SUMO Mot1 rescue 6, ASAP1 GAP inh -4, A3G deaminase -6 and A3A deaminase -1.
Screening COc1ccc(NC(=O)N(C)C[C@H]2Oc3c(cccc3N(C)C)C(=O)N([C@H](C)CO)C[C@H]2C)cc1 returned Statin myotox sup -6.
